Sampled rows, rich in hits. Any-hit rate of the full collection: about 1.3%.
RAD52 anneal inh: RAD52 (human) annealing inhibition | inhibition, % at 18.7 µM | hit rate 0.46% among 360,000 | P43351 | recombinant RAD52 DNA annealing, FRET fluorescence;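 active = every replicate showing at least 50% inhibition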
PAX8 reporter: PAX8 transcriptional activity inhibition | inhibition, % at 12.6 µM | RMG-I TPO-luciferase reporter, SteadyGlo, 24 h | hit rate 1.2% among 360,000;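 active = mean replicate inhibition at least 60% with every replicate also reaching 60%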;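 also: luciferase light reporting Pax8 driven TPO promoter activity; plate controls were median of neutral control wells for no effect and mitoxantrone controls for full effect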
FN deposit inh: fibronectin deposition inhibition. inhibition, % at 12.6 µM. AID 743247. AH1F fibroblasts, Alexa488-fibronectin deposition fluorescence, overnight. hit rate 0.086% among 350,000;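 active = mean inhibition across replicates of 30% or more, regardless of how many single replicates reach that level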;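 also: positive control wells lacked labelled fibronectin entirely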
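Assay system: AH1F fibroblast monolayer, labelled fibronectin deposition. Amount: 10000 cells per well. Also added: labelled fibronectin 24 nM. Compound: single-point pinned compound. Incubation: cell attachment 1 h, compound and FN exposure overnight. Detection: fluorescence after three HBSS washes, excitation 485 nm, emission 525 nm. Read-out: inhibition of fibronectin deposition signal.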
RAD54 inh: blocks human RAD54 Holliday junction branch migration; FAM/BHQ fluorescence; inhibition, % at 10.4 µM; hit rate 0.14% among 360,000;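 active = mean normalized replicate activity at least 40 and at least half of replicates scoring 40 or more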;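 also: 0% = median of neutral control wells and 100% = median of positive control wells; inhibitors cause a drop in the FAM fluorescence signal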
Target sequence (Q92698 whole entry, looked up): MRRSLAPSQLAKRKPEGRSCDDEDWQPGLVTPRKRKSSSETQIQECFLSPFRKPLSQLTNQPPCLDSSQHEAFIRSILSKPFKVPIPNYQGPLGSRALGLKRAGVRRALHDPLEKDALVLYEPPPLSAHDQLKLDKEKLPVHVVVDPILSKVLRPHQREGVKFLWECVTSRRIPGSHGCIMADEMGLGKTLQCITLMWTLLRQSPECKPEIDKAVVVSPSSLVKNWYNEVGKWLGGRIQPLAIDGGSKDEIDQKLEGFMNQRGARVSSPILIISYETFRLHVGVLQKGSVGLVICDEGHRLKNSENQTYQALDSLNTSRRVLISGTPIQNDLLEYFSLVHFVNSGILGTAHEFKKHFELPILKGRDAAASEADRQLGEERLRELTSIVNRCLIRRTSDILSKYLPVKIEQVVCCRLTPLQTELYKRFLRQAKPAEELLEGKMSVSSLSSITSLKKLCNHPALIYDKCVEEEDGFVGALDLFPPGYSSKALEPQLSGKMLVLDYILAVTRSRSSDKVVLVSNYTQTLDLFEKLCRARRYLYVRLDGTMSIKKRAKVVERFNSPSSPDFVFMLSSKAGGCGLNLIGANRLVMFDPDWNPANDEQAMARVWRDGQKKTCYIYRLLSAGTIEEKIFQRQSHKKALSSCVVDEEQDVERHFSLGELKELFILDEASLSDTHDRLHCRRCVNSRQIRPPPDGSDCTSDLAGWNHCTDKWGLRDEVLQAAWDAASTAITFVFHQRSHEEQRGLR
Numbers without * were called inactive; . = not tested or not shown; ! = a repeat was not active.

SMILES	RAD52 anneal inh	PAX8 reporter	FN deposit inh	RAD54 inh
c1ccc2c(c1)nc1n2CCN1	.	.	.	2
CCOc1ccccc1NC(=O)C(NCC1(N2CCCCC2)CCCCC1)c1ccccc1 (centres undefined)	8	20	-2	.
CC1=NN(C)C(=O)C1Cc1c(F)cccc1Cl (centres undefined)	-15	8	-6	.
Cc1cc2c(ncn2C)c(NS(=O)(=O)c2ccccc2Cl)c1C	.	7	-3	10
Cc1cccc(C(=O)NC2CCN(S(=O)(=O)c3cccc(F)c3)CC2)c1	-12	26	0	-15
CCN(C(=O)COC(=O)c1oc2ccc(OC)cc2c1C)C1CCCCC1	-10	-9	-6	.
COc1ccc([Si](C)(C)[C@H]2[C@H](CCO)O[C@@]3(C(=O)N(Cc4ccc(NC(C)=O)cc4)c4ccccc43)[C@@H]2C)cc1	18	111*	.	-7
Cc1cccc(CNc2ncnc3ccc(-c4ccc5c(c4)OCCO5)cc23)c1	6	80*	3	11
O=C(C[C@@H]1C[C@@H]2c3cc(NC(=O)C4CCC4)ccc3O[C@@H]2[C@@H](CO)O1)NCc1ccc(-c2ccccc2)cc1	-20	70*	6	11
O=C1CCC2S/C(=C/Nc3ccc(C(F)(F)F)cc3)C(=O)N12 (centres undefined)	-13	72*	5	.
CSC(=S)NCc1cccnc1	-8	64*	8	.
C[C@@H]1CN([C@@H](C)CO)C(=O)Cc2cc(NC(=O)Nc3ccc(F)cc3)ccc2O[C@@H]1CN(C)Cc1ccc(Cl)c(Cl)c1	-31	81*	5	0
COc1ccc(CCN(C)C(=O)CSc2nnc(C3CC3)n2N)cc1OC	-11	0	1	-6
COc1cccc(S(=O)(=O)NCC(=O)Nc2ccc(C(C)(C)C)cc2)c1	-20	88*	2	-5
Cc1c2c(cc3c1[nH]c1ccccc13)C=NCC2	9	28	-16	58*
COC/C=C/C1=CC2=CC(=O)C(C)(OC(=O)c3cnc4ccccc4n3)C(=O)C2=CN1CC1CC1 (centres undefined)	.	.	.	-15
COc1ccc(-c2ccc(C3[C@@H]4CN(C(=O)Nc5cccc(F)c5)C[C@H]3N4)cc2)cc1 (some centres undefined)	84*	100*!	9	.
O=C(Nc1ccccc1)Nc1ncc([N+](=O)[O-])s1	-7	85*	7	.
COc1cc(C(=O)NC(=S)N(C)Cc2ccccc2)cc(OC)c1OC	-3	-3	11	2
Cc1ccc(NC2=CC(=O)CCC2)cc1C	.	-7	1	10
COc1cccc(N2CCN(C(=O)c3ccc(CS(=O)c4ccc(C)cc4)o3)CC2)c1 (centres undefined)	-10	66*	5	-3
COCC(=O)N(C)C[C@H]1Oc2ncc(C3=CCCCC3)cc2C(=O)N([C@H](C)CO)C[C@@H]1C	2	.	.	1
O=C(NCc1cc(C(F)(F)F)ccc1Cl)c1cccc2c1C(=O)c1ccc(N3CCC(N4CCCCC4)CC3)cc1S2(=O)=O	-421	94*	-11	-27
COc1cccc(/C=N/Nc2ccc(C(=O)O)cc2)c1O	-7	108*	0	.
c1ccc2c(c1)CCN(c1nc3cc4c(cc3s1)OCCO4)C2	.	82*	-4	2
SMILES	RAD52 anneal inh	PAX8 reporter	FN deposit inh	RAD54 inh
C[C@H](CO)N1C[C@H](C)[C@H](CN(C)C(=O)NC2CCCCC2)Oc2cc(C#Cc3cccc(F)c3)ccc2S1(=O)=O	2	84*	0	-17
Cc1ccc(S(=O)(=O)N(C)C[C@H]2OCCCC[C@@H](C)Oc3ccc(NC(=O)CCCN(C)C)cc3C(=O)N([C@H](C)CO)C[C@@H]2C)cc1	14	-20	-12	4
O=C1/C(=C/c2cccs2)CCC/C1=C\c1cccs1	-28	-192	.	-10
Nc1c(C(=O)N2CCOCC2)sc2nc3c(cc12)CCCC3	-16	71*	4	4
COc1ccc(-c2csc(NC(=O)c3ccccc3F)n2)cc1	-7	-8	-9	-3
Cn1c(C(=O)N2CCOCC2)cc2c(=O)n3ccccc3nc21	-1	-14	-3	-13
CN1CCN(C(=O)c2cccc(-c3cnc4cnc(-c5ccccc5Oc5ccccc5)cn34)c2)CC1	-10	51	40*	-7
C[C@@H]1CCCCO[C@@H](CN(C)Cc2ccc3c(c2)OCO3)[C@@H](C)CN([C@H](C)CO)C(=O)c2cc(NC(=O)Nc3ccc(C(F)(F)F)cc3)ccc2O1	20	35	-1	3
CN[C@H]1CCc2cc(OC)c(OC)c(OC)c2-c2ccc(OC)c(=O)cc21	-11	90*	-33	0
COc1ccc(-c2nnn(Cc3nc(N)nc(N4CCOCC4)n3)n2)cc1OC	.	.	.	-1
Cc1ccc(C(=O)CC(=O)c2ccccc2C)c(O)c1	-15	-48	12	1
Cc1cc(C(=O)Nc2ccc3c(c2)C(=O)N(C)[C@H]2CC[C@@H](CC(=O)NCc4ccc(-c5ccccc5)cc4)O[C@@H]2CO3)no1	9	65*	3	-3
Cc1c(C(=O)N2CC3(CC(c4cccc(NC(=O)CC(c5ccccc5)c5ccccc5)c4)=NO3)C[C@@H]2C(N)=O)cc([N+](=O)[O-])cc1[N+](=O)[O-] (some centres undefined)	-12	65*	1	-10
COC(=O)C[C@@H]1CC[C@@H]2[C@H](COC[C@H](O)CN2C(=O)Nc2cccc(F)c2)O1	21	-81	6	6
C[C@@H]1CN([C@@H](C)CO)C(=O)Cc2cc(NS(=O)(=O)c3ccc(F)cc3)ccc2O[C@@H]1CN(C)Cc1ccc(Cl)c(Cl)c1	.	2	.	.
Cc1ccc(S(=O)(=O)N2CCOCC2)cc1NC(=O)CSc1cccc[n+]1[O-]	.	-16	9	.
COc1cccc(/C=N/Nc2ccc([N+](=O)[O-])cn2)c1O	-12	91*	2	2
COc1cccc(-c2ccc3c(c2)O[C@H](CN(C)C)[C@H](C)CN([C@@H](C)CO)S3(=O)=O)c1	3	.	.	-3
Cc1ccc(S(=O)(=O)n2c(N)nc3ccccc32)cc1	-5	13	-1	-3
NCCCNc1nc(N)c([N+](=O)[O-])c(NC2CCCCC2)n1	-4	78*	11	3
C[C@@H]1CN([C@H](C)CO)S(=O)(=O)c2ccc(-c3ccccc3)cc2O[C@@H]1CN(C)S(=O)(=O)c1ccccc1F	4	55	.	5
CN(C(=O)Cc1c(C(=O)O)n(C)c2ccccc12)c1cccc(C(F)(F)F)c1	-17	3	4	-9
COc1ccc(F)cc1-c1cc(NC=O)c2ncc(-c3cccc(C(=O)N(C)C)c3)n2c1	-12	68*	6	-7
CCC1(O)C(=O)OCc2c1cc1n(c2=O)Cc2cc3c(N)cccc3nc2-1 (centres undefined)	-38	110*	-18	.
COc1cccc2c3c(c(C)nc12)CCN3c1ccccc1	30	21	13	.
Cc1cc(C)c2c(c1)-c1cc(C)nn1C(c1ccc3c(c1)OCO3)N2 (centres undefined)	.	2	2	-11
